Published values from different studies.
Compare with care: the assays were run in different laboratories.
Target: Serine/threonine-protein kinase ULK1 (ULK1, Homo sapiens, UniProt O75385)
Sequence (O75385 1-1050, as in one of the studies): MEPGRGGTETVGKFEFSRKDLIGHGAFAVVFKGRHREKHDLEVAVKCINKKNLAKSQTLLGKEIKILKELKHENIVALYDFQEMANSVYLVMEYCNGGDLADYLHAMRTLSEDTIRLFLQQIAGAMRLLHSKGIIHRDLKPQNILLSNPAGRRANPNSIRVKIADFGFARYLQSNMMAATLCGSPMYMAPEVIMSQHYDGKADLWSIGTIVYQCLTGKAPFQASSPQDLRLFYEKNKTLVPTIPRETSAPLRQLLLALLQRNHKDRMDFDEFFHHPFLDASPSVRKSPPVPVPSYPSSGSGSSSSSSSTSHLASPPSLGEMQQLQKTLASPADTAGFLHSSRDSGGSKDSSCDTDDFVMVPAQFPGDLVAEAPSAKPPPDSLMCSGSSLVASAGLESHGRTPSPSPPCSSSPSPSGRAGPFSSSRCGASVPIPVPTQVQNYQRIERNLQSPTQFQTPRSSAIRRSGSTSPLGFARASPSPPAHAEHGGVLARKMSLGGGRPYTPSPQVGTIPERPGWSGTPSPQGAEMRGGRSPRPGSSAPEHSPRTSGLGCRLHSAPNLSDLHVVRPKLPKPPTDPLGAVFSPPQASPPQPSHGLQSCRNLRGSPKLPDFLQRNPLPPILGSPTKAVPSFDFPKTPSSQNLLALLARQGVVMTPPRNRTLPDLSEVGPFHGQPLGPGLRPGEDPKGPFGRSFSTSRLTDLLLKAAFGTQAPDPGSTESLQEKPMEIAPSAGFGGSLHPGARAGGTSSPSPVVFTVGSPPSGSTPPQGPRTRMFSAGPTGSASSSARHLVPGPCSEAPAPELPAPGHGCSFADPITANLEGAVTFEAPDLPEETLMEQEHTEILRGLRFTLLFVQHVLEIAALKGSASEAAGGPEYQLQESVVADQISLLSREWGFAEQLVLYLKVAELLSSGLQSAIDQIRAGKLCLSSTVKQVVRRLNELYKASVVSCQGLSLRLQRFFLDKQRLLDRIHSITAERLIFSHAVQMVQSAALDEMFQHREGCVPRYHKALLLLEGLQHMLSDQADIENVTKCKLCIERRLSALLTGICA

Compound | assay | setting | measurement | value
Cc1nn(CC(F)(F)F)cc1Nc1ncc(Br)c(NCc2ccc(S(N)(=O)=O)cc2)n1 | enzyme activity, inhibitor, radiometric | 1 µM | remaining activity | 77%
C[C@@H](c1cccc(C#N)c1)n1cc(Cl)cc(C(N)=O)c1=N | cell-free assay, competition with immobilised ligand | 1 µM | remaining binding | 72%
O=C(NCCCNc1nc(Nc2cccc(NC(=O)N3CCCC3)c2)ncc1Br)C1CCC1 | enzyme activity, inhibitor, radiometric | 1 µM | remaining activity | 2%
Cc1cc(NC(=O)c2cccc3cc(-c4cccc5[nH]nc(N)c45)ccc23)ccc1F | enzyme activity, inhibitor | 0.1 µM | activity vs control | 95%
Brc1cnc(Nc2cccc(CN3CCOCC3)c2)nc1NCCc1c[nH]cn1 | enzyme activity, inhibitor, radiometric | 1 µM | remaining activity | 3%
Nc1ncnc2occ(-c3ccc(NC(=O)Nc4cc(C(F)(F)F)ccc4F)cc3)c12 | cell-free assay, inhibitor | 20 µM | remaining signal | 48%
Cc1nn(CC(F)(F)F)cc1Nc1nccc(NCCc2cnc[nH]2)n1 | enzyme activity, inhibitor, radiometric | 1 µM | remaining activity | 88%
CCOCCn1cc(C(=O)Nc2ccc(-n3nc(-c4cccnc4)cc3C(F)(F)F)cn2)ccc1=O | cell-free assay, competition with immobilised ligand | 1 µM | remaining binding | 76%
Cc1nn(CC(F)(F)F)cc1Nc1ncc(C2CC2)c(NCCCNC(=O)C2CCC2)n1 | enzyme activity, inhibitor, radiometric | 1 µM | remaining activity | 58%
CS(=O)(=O)N1CCCC(NC(=O)[C@H](CCC2CCCCC2)NC(=O)c2ccc(CNc3ncnc4c3nnn4-c3ccccc3)cc2)C1 (stereo partly shown) | cell-free assay, competition with immobilised ligand | 0.1 µM | remaining binding | 100%
Cc1nn(CC(F)(F)F)cc1Nc1ncc(Br)c(NCCCNC(=O)C2CCC2)n1 | enzyme activity, inhibitor, radiometric | 1 µM | remaining activity | 3%
Cc1c(C(=O)O)cc(-c2ccc(C3CCNCC3)cc2)c2ccc(-c3ccc(C(F)(F)F)cc3)cc12 | binding, competition with immobilised ligand | 1 µM | remaining binding | 100%
O=C(NCCCNc1nc(Nc2cccc(NC(=O)N3CCCC3)c2)ncc1I)c1cccs1 | enzyme activity, inhibitor, radiometric | 1 µM | remaining activity | 4%
COc1ccc(Nc2ncc(C(F)(F)F)c(NC3CC3)n2)cc1OC | thermal stability, DSF | 10 µM | ΔTm | 9.5 °C
COc1cccc2c(NCc3ccccc3)nc(-n3c(N)nc4ccccc43)nc12 | target engagement in cells, inhibitor, chemoproteomics | 20 mM | inhibition | -8.3%
C[S+]([O-])c1ccc(-c2nc(-c3ccncc3)c(-c3ccc(F)cc3)[nH]2)cc1 (stereo not shown) | cell-free assay | 0.5 µM | remaining signal | 89.3%
Cc1ccc(C(=O)NCc2ccsc2)cc1C#Cc1cn(C(C)C)c2ncnc(N)c12 | enzyme activity, inhibitor | 1 µM | activity vs control | 101%
N#CCCc1ccc2c(c1)-c1[nH]c3ccc([N+](=O)[O-])cc3c1CC(=O)N2 | cell-free assay | 0.5 µM | remaining signal | 94.2%
O=C(NCc1ncc(C(F)(F)F)cc1Cl)c1ccc2c(c1)C1(CCS(=O)(=O)CC1)[C@@H](C1CC1)N2S(=O)(=O)c1ccc(F)cc1 | cell-free assay, competition with immobilised ligand | 1 µM | remaining binding | 80%
FC(F)(F)Oc1cccc(-c2cnc3ccc(-c4ccncc4)nn23)c1 | enzyme activity, inhibitor, radiometric | 1 µM | activity vs control | 114%
CCc1ccccc1C(=O)Nc1n[nH]c2c(C)c(F)c(C3C(C#N)=C(C)N(C)C(C)=C3C#N)cc12 | cell-free assay, competition with immobilised ligand | 1 µM | remaining binding | 29%
COc1ccc(COc2ccc(Cc3cnc(N)nc3N)cc2OC)cc1 | cell-free assay | 0.5 µM | remaining signal | 99.7%
